Test system: BV-2; call rule not given here
Assay: Antineuroinflammatory activity against mouse BV2 cells assessed as inhibition of LPS-induced NO production incubated for 24 hrs by Griess assay
Assay type: functional, cell-based
Procedure, shortened: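 Griess read-out of nitrite in LPS-stimulated BV-2 microglia, with cell viability checked in parallel by MTT. Minocycline served as positive control. IC50 values are reported as mean ± SEM.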

[1] = Mus musculus, BV-2, 24 h, read-out: IC50

Row | Structure (SMILES) | IC50 [1] [µM] | IC50 (bv-2)
1 | COc1c(O)ccc2c1ccc1c(-c3c(O)cc(OC)c4c3ccc3c(OC)c(O)ccc34)c(O)cc(OC)c12 | 1 | –
2 | COc1cc(O)c2c(c1-c1c(OC)cc(O)c3c1CCc1cc(O)ccc1-3)CCc1cc(O)ccc1-2 | 39.4 | –
3 | COc1cc(O)c2c(ccc3cc(O)ccc32)c1-c1c(OC)cc(O)c2c1ccc1cc(O)ccc12 | – | Not Active
4 | COc1cc([C@@H]2Oc3cc(OC)c4c(c3[C@H]2CO)CCc2cc(O)ccc2-4)cc(OC)c1O | 18.5 | –
5 | COc1cc(O)c(-c2c(O)cc(OC)c3c2ccc2cc(O)ccc23)c2c1-c1ccc(O)cc1CC2 [CIRRHOPETALANTHRIN] | 46.8 | –
6 | COc1cc(O)c2c(c1Cc1ccc(O)cc1)CCc1cc(O)ccc1-2 | 12 to 30 | –
7 | CN(C)c1ccc(O)c2c1C[C@H]1C[C@H]3[C@H](N(C)C)C(O)=C(C(N)=O)C(=O)[C@@]3(O)C(O)=C1C2=O [MINOCYCLINE] | 27.2 to 35.7 | –
8 | COc1c(Cc2ccc(O)cc2)c(O)cc2c1-c1ccc(O)cc1CC2 | 34.6 | –
9 | OC[C@H]1O[C@@H](Oc2ccc(Cc3c(O)ccc4c3CCc3cc(O)ccc3-4)cc2)[C@H](O)[C@@H](O)[C@@H]1O | 17.9 | –
10 | COc1cc(O)c(Cc2ccc(O)cc2)c2ccc3cc(O)ccc3c12 | 30.2 | –
11 | COc1cc([C@H]2Oc3cc4c(cc3[C@@H]2COC(C)=O)-c2c(cc(O)cc2OC)CC4)ccc1O | 24.8 | –
12 | COc1cc(O)cc2c1-c1ccc(O)cc1CC2 | 15.2 | –
13 | COc1cc(O)cc2c1-c1cc(-c3c(O)cc(OC)c4c3ccc3cc(O)ccc34)c(O)cc1CC2 | 22.1 | –
14 | COc1c(O)cc2c(c1OC)-c1ccc(O)cc1CC2 [ERIANTHRIDIN] | 93.5 | –

Results, then the compound that gave them:

Row | IC50 [1] [µM] | IC50 (bv-2) | Structure (SMILES)
15 | 82 | – | COc1ccc2c(ccc3c(Cc4ccc(O)cc4)c(O)cc(OC)c32)c1
16 | 49 | – | COc1ccc2c(c1O)CCc1c(Cc3ccc(O)cc3)c(O)cc(OC)c1-2
17 | 5 | – | COc1cc2c(ccc3c(-c4c(O)cc(OC)c5c4ccc4cc(O)ccc45)c(O)cc(OC)c32)cc1O
18 | 1.9 | – | COc1cc(O)cc(CCc2cccc(O)c2)c1-c1c(OC)cc(O)c2c1CCc1cc(O)ccc1-2
19 | 60.7 | – | COc1cc(CCc2cccc(O)c2)c(-c2c(O)cc(O)c3c2CCc2cc(O)ccc2-3)c(OC)c1
20 | 30 | – | COc1c(O)c(O)cc2ccc3cc(O)ccc3c12
21 | 12 | – | COc1cc(O)cc2c1-c1cc(-c3c(O)cc(OC)c4c3CCc3cc(O)ccc3-4)c(O)cc1CC2
